Experiments:
[1] = folding enthalpy; higher = less favourable; fluorescence melt of hairpins on a sequencing array, two-state fit; conditions: sodium 0.088 M
Procedure, shortened: (§1)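 Melting temperature and folding enthalpy were derived from bootstrapped two-state fits. The fitted temperatures were raised by 9.35 °C to agree with UV melts, and four replicates were combined by inverse variance. The underlying data were Cy3 fluorescence images of library hairpins, with annealed Cy3 and quencher oligos, on a sequenced MiSeq flow cell in 50 mM Na-HEPES pH 8.0, 25 mM NaCl, taken in 2.5 °C steps up to 60 °C, normalised to pre-quench Cy3 and to control constructs.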

[2] = melting temperature; fluorescence melt of hairpins on a sequencing array, two-state fit, raised by 9.35 °C to match UV melts; conditions: sodium 0.088 M
Procedure, shortened: as §1

| Sequence | folding enthalpy [1] | Tm [2] |
| --- | --- | --- |
| GACACGGGAAACCGCGTC (((.(((....))).))) | -47.8 kcal/mol | 50.9 °C |
| GACACTACGAAAGTAGTC (((..(((....)))))) | -10.3 kcal/mol | 32.4 °C |
| GACACTGAAAAGTGTC ((((((....)))))) | -34.5 kcal/mol | 58.6 °C |
| GACAGACCGAAAGGTGTC (((..(((....)))))) | -19.5 kcal/mol | 44.3 °C |
| GACAGACGAAAGTCGTC (((.(((....)))))) | -17.8 kcal/mol | 53 °C |
| GACAGCCGAAAGGCGGTC (((.(((....))).))) | -20.1 kcal/mol | 67 °C |
| GACAGCCGAAAGGCGTC (((.(((....)))))) | -12.7 kcal/mol | 60 °C |
| GACAGCGAAAGCTCGGTC ((((((....)))..))) | -10.6 kcal/mol | 46.8 °C |
| GACAGCGAAAGCTCGTC ((((((....))).))) | -19.6 kcal/mol | 50.5 °C |
| GACAGCGAAAGCTCTGTC ((((((....)))..))) | -15.2 kcal/mol | 39.6 °C |
| GACAGCGAAAGCTGAGTC ((((((....)))..))) | -8.14 kcal/mol | 39.2 °C |
| GACAGCGAAAGCTGGGTC ((((((....)))..))) | -12.4 kcal/mol | 62 °C |
| GACAGCGAAAGCTGTGTC ((((((....)))..))) | -10.8 kcal/mol | 56.9 °C |
| GACAGCGAAAGCTTCGTC ((((((....)))..))) | -13 kcal/mol | 43.9 °C |
| GACAGGACGAAAGTCGTC (((..(((....)))))) | -16.7 kcal/mol | 42.6 °C |
| GACAGGCGAAAGCCGGTC (((.(((....))).))) | -25.9 kcal/mol | 67.1 °C |
| GACAGGGCGAAAGCCGTC (((..(((....)))))) | -14.1 kcal/mol | 49.6 °C |
| GACAGTCCGAAAGGAGTC (((..(((....)))))) | -17 kcal/mol | 30.3 °C |
| GACAGTGCGAAAGCAGTC (((..(((....)))))) | -13.3 kcal/mol | 40.5 °C |
| GACAGTGGAAACACCGTC (((.(((....))).))) | -24.8 kcal/mol | 39.6 °C |
| GACAGTGGAAACGTTGTC ((((..(....)..)))) | -20.9 kcal/mol | 36.2 °C |
| GACATACGAAAGTACGTC (((.(((....))).))) | -27 kcal/mol | 42.5 °C |
| GACATGCGAAAGCACGTC (((.(((....))).))) | -26.3 kcal/mol | 52.4 °C |

| Sequence | folding enthalpy [1] | Tm [2] |
| --- | --- | --- |
| GACATGGGAAACCACGTC (((.(((....))).))) | -26.7 kcal/mol | 38.8 °C |
| GACATGGGAAACCGTGTC ((((.((....)).)))) | -30.9 kcal/mol | 52.1 °C |
| GACATTCCGAAAGGAGTC (((..(((....)))))) | -12.3 kcal/mol | 28.6 °C |
| GACATTGGAAACAATGTC (((((((....))))))) | -44.1 kcal/mol | 56.6 °C |
| GACCAAGAAATTGGTC ((((((....)))))) | -25.9 kcal/mol | 54.4 °C |
| GACCACCGAAAGGTGTC (((.(((....)))))) | -12.7 kcal/mol | 47.5 °C |
| GACCACGAAAGTGAGGTC ((((((....)))..))) | -22.8 kcal/mol | 48.3 °C |
| GACCACGAAAGTGCTGTC ((((((....)))..))) | -17.2 kcal/mol | 34 °C |
| GACCACGAAAGTGGGGTC ((((((....)))..))) | -13.2 kcal/mol | 61.2 °C |
| GACCACGAAAGTGTGGTC ((((((....)))..))) | -41 kcal/mol | 55.2 °C |
| GACCACGAAAGTGTGTC ((((((....))).))) | -27.3 kcal/mol | 52.9 °C |
| GACCACGGAAACGTAGCC (.(.(((....))).).) | -9.48 kcal/mol | 23.6 °C |
| GACCACGGAAACGTAGTC (((.(((....))).))) | -22.6 kcal/mol | 37 °C |
| GACCACGGAAACGTGATC ((.((((....)))).)) | -19.9 kcal/mol | 43.3 °C |
| GACCAGACGAAAGTCGTC (((..(((....)))))) | -12.5 kcal/mol | 31.7 °C |
| GACCAGCCGAAAGGCGTC (((..(((....)))))) | -7.85 kcal/mol | 34.5 °C |
| GACCAGGGAAACCCAGTC (((..((....))..))) | -18.4 kcal/mol | 29.1 °C |
| GACCAGGGAAACCTGATC ((.((((....)))).)) | -22.3 kcal/mol | 34.8 °C |
| GACCATACGAAAGTAGTC (((..(((....)))))) | -9.93 kcal/mol | 25.7 °C |
| GACCATGGAAACATAGTC (((.(((....))).))) | -19.8 kcal/mol | 30.8 °C |
| GACCATGGAAACGTGGTC (((((.(....).))))) | -42.7 kcal/mol | 52.6 °C |
| GACCCAGGAAACCAGGTC ((((..(....)..)))) | -24.3 kcal/mol | 34 °C |
| GACCCAGGAAACTGGGCC (.(((((....))))).) | -16.5 kcal/mol | 47.9 °C |

| Sequence | folding enthalpy [1] | Tm [2] |
| --- | --- | --- |
| GACCCCCGAAAGGGAGTC (((.(((....))).))) | -28.8 kcal/mol | 54 °C |
| GACCCCGAAAGGGAGGTC ((((((....)))..))) | -21.8 kcal/mol | 49.4 °C |
| GACCCCGAAAGGGAGTC ((((((....))).))) | -23 kcal/mol | 56.5 °C |
| GACCCCGAAAGGGTGTC ((((((....))).))) | -26.6 kcal/mol | 57.6 °C |
| GACCCTCCGAAAGGAGTC (((..(((....)))))) | -7.33 kcal/mol | 23.4 °C |
| GACCCTGGAAACAGGGTC (((((((....))))))) | -36.9 kcal/mol | 67.7 °C |
| GACCCTGGAAACGGGGTC (((((.(....).))))) | -40.3 kcal/mol | 57.6 °C |
| GACCGAGCGAAAGCTGTC (((..(((....)))))) | -15.3 kcal/mol | 36.8 °C |
| GACCGAGGAAACTCGATC ((.((((....)))).)) | -21.1 kcal/mol | 40.7 °C |
| GACCGAGGAAACTCGGCC (.(((((....))))).) | -15.1 kcal/mol | 46.6 °C |
| GACCGCCGAAAGGCTGTC (((.(((....))).))) | -20.6 kcal/mol | 55.5 °C |
| GACCGCGAAAGCGAAGTC ((((((....)))..))) | -16.9 kcal/mol | 47.4 °C |
| GACCGCGAAAGCGCAGTC ((((((....)))..))) | -16.3 kcal/mol | 38 °C |
| GACCGCGGAAACACGGTC (((((.(....).))))) | -52 kcal/mol | 55.5 °C |
| GACCGCGGAAACGTGGTC ((((.((....)).)))) | -44.8 kcal/mol | 62.8 °C |
| GACCGGCGAAAGCCCGTC (((.(((....))).))) | -16.9 kcal/mol | 50.8 °C |
| GACCGGCGAAAGCCGTC (((.(((....)))))) | -8.28 kcal/mol | 49.1 °C |
| GACCGGGCGAAAGCCGTC (((..(((....)))))) | -10.3 kcal/mol | 40.4 °C |
| GACCGGGGAAACCCAGTC (((.(((....))).))) | -23.6 kcal/mol | 42.8 °C |
| GACCGGGGAAACCCGATC ((.((((....)))).)) | -19.9 kcal/mol | 44 °C |
| GACCGGGGAAACCTGGTC ((((.((....)).)))) | -39.3 kcal/mol | 55.4 °C |
| GACCGTGGAAACACGATC ((.((((....)))).)) | -19.1 kcal/mol | 43.1 °C |
| GACCGTGGAAACGCGGTC (((((.(....).))))) | -40 kcal/mol | 58.6 °C |

| Sequence | folding enthalpy [1] | Tm [2] |
| --- | --- | --- |
| GACCTAGCGAAAGCTGTC (((..(((....)))))) | -11.6 kcal/mol | 33 °C |
| GACCTCCGAAAGGACGTC (((.(((....))).))) | -27.3 kcal/mol | 42 °C |
| GACCTCGCGAAAGCGGTC (((..(((....)))))) | -12.3 kcal/mol | 42.3 °C |
| GACCTGGAAACAGGTC ((((((....)))))) | -40.6 kcal/mol | 61.4 °C |
| GACCTGGGAAACCAGACC (..((((....))))..) | -10.3 kcal/mol | 24.6 °C |
| GACCTGGGAAACCAGGCC (.(((((....))))).) | -12.7 kcal/mol | 46.4 °C |
| GACCTTGGAAACAAGGCC (.(((((....))))).) | -17.2 kcal/mol | 45.2 °C |
| GACGAACCGAAAGGTGTC (((..(((....)))))) | -16.4 kcal/mol | 43.1 °C |
| GACGACGAAAGTCATGTC ((((((....)))..))) | -15.2 kcal/mol | 40.3 °C |
| GACGACGAAAGTCCAGTC ((((((....)))..))) | -21.5 kcal/mol | 36.2 °C |
| GACGACGAAAGTCCCGTC ((((((....)))..))) | -16.6 kcal/mol | 34.3 °C |
| GACGACGAAAGTCGCGTC ((((((....)))..))) | -10.6 kcal/mol | 49.9 °C |
| GACGACGAAAGTCTCGTC ((((((....)))..))) | -17.1 kcal/mol | 46.9 °C |
| GACGACGAAAGTCTGGTC ((((((....)))..))) | -21.8 kcal/mol | 41.2 °C |
| GACGACGGAAACGTTGTC (((.(((....))).))) | -43.1 kcal/mol | 55 °C |
| GACGAGGGAAACCTCATC ((.((((....)))).)) | -20.3 kcal/mol | 31.2 °C |
| GACGATGAAAATCGTC ((((((....)))))) | -31.1 kcal/mol | 61.1 °C |
| GACGATGGAAACACCATC ((.(.((....)).).)) | -17 kcal/mol | 28.4 °C |
| GACGATGGAAACATCATC ((.((((....)))).)) | -18.4 kcal/mol | 33.4 °C |
| GACGCACCGAAAGGTGTC (((..(((....)))))) | -8.75 kcal/mol | 32.1 °C |
| GACGCAGCGAAAGCTGTC (((..(((....)))))) | -7.32 kcal/mol | 33.5 °C |
| GACGCCGAAAGGCGCGTC ((((((....)))..))) | -9.77 kcal/mol | 49.6 °C |

From the array DNA melting data of Ke et al. (doi:10.1101/2024.01.08.574731)
